The source of these data is ChEMBL document CHEMBL3232705, “Discovery of isoquinolinone indole acetic acids as antagonists of chemoattractant receptor homologous molecule expressed on Th2 cells (CRTH2) for the treatment of allergic inflammatory diseases” (J Med Chem, 2014).

For data set [1], the system named is Mus musculus. Put plainly: Antiallergic activity in house dust mite-induced allergic airway disease BALB/c mouse model assessed as reduction in macrophage level in bronchoalveolar lavage fluid at 40 mg/kg, po after 72 hrs of HDM challenge. The settings on record: Lung. Set-up: dose 40 mg/kg. In kind it is functional, organism-based. Put shortly:
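BALB/c mice given house dust mite intratracheally via a catheter passed through the vocal cords. Test article 40 mg/kg orally once daily; dexamethasone 1 mg/kg ip once daily as reference. Total and differential BAL cells (eosinophils, macrophages, lymphocytes, neutrophils) counted 72 h after HDM challenge. Mean ± SEM, Mann–Whitney U test.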

Data set [2] is described as follows: Clearance in monkey at 2 mg/kg, iv. Set-up: dose 2 mg/kg, route intravenous. The settings on record: rhesus monkey, in vivo. Format: ADME, organism-based, Macaca mulatta. The procedure, abridged: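 Single intravenous dose of 2 mg/kg and single oral dose of 10 mg/kg, given separately, in rat, dog and monkey. Clearance and half-life taken from the iv arm; Cmax from the oral arm.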

The subject of data set [3] is Ovis aries. Put plainly: Inhibition of Ascaris-induced airway bronchoconstriction in sheep assessed as inhibition of late phase allergic airway bronchoconstriction at 1 mg/kg, iv qd for 7 days. Format: functional, organism-based. Set-up: dose 1 mg/kg. The procedure, abridged: (§1)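 Sheep given 1 mg/kg iv once daily for 7 days before Ascaris suum allergen challenge. Early and late responses read as airway resistance above baseline, compared with each animal's historical untreated values. After the AHR measurement, three bronchi per sheep were lavaged for cell counts.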

The subject of data set [4] is Cavia porcellus. Put plainly: Antiallergic activity in ovalbumin-induced allergic lung inflammation Hartley guinea pig model assessed as eosinophil level in bronchoalveolar lavage fluid at 20 mg/kg, po administered 1 hr before and 6 hrs after ovalbumin challenge after 24 hrs. More on the design: dose 20 mg/kg. Format: functional, organism-based. Put shortly:
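Female Hartley guinea pigs (375–425 g) sensitized ip on days 1 and 5 with 100 μg OVA plus 100 mg aluminum hydroxide in PBS, then challenged on day 15 with aerosolized 0.01% OVA for 60 min. Dosed orally 1 h before and 6 h after challenge; vehicle was Tween 80 in cherry syrup. On day 16, lungs lavaged with 2 × 10 mL PBS. Total cells counted by hemocytometer; differentials from stained cytospins. Unpaired t test.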

In data set [5] the test system is Ovis aries. The experiment in a line: Inhibition of Ascaris-induced airway bronchoconstriction in sheep assessed as inhibition of early phase allergic airway bronchoconstriction at 1 mg/kg, iv qd for 7 days. Format: functional, organism-based. Set-up: dose 1 mg/kg. Put shortly: as §1
Data set [6] is described as follows: Volume of distribution at steady state in dog at 2 mg/kg, iv. In kind it is ADME, organism-based, Canis lupus familiaris. More on the design: dose 2 mg/kg, route intravenous. The settings on record: in vivo, read-out: Vdss.
In data set [7] the target is Cytochrome P450 2C9 (Homo sapiens, UniProt P11712). Put plainly: Inhibition of CYP2C9 (unknown origin). Format: ADME.
The nature of data set [8]: Volume of distribution at steady state in monkey at 2 mg/kg, iv. Format: ADME, organism-based, Macaca mulatta. More on the design: dose 2 mg/kg, route intravenous. The settings on record: rhesus monkey, in vivo, read-out: Vdss.
Data set [9] in a line: Permeability in human Caco2 cells at pH 6.5. To be noted: Caco-2, pH 6.5.
Data set [10] deals with T1, Prostaglandin D2 receptor (Homo sapiens, UniProt Q13258).
T1 sequence (Q13258 whole entry): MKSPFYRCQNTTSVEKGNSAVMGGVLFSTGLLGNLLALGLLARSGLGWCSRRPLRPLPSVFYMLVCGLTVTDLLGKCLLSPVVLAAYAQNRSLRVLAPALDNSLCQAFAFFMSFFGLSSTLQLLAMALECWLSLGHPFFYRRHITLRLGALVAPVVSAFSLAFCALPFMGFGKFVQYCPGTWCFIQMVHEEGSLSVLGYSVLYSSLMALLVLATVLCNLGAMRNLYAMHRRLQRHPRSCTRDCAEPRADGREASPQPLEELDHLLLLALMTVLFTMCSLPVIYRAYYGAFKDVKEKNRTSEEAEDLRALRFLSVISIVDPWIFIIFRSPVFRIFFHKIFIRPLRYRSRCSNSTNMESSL
The experiment in a line: Binding affinity to DP1 receptor (unknown origin) by FRET assay.

Activity calls are given as the source filed them. No cut-off for these calls is given here.

Chain of Cytochrome P450 2C9 (P11712 whole entry): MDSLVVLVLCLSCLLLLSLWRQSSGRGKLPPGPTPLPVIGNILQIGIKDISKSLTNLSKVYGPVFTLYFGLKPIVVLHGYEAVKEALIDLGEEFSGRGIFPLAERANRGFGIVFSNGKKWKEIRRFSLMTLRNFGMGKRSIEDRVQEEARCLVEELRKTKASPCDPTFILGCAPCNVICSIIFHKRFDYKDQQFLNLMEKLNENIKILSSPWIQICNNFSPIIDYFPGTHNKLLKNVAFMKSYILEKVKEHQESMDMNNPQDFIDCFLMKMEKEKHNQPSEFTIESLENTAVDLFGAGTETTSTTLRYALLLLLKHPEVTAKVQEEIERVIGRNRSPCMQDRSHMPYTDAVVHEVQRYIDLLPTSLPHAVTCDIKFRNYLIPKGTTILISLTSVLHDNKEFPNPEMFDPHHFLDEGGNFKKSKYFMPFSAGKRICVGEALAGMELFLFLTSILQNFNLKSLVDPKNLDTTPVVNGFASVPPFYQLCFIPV

As a reminder, the clearance is the rate of elimination divided by the concentration. The term IC50 denotes the concentration needed to halve the response being measured. One may read the Papp as the rate of passage across a membrane or cell layer, normalised by area and donor concentration. With `Cc1c(-c2cn(C(C)C)c(=O)c3ccccc23)c2cc(F)ccc2n1CC(=O)O`, the inhibition entry in data set [1] is “inactive”. In [2], this compound gave a clearance of 0.366 L/h/kg. Moreover, the inhibition entry in data set [3], in data set [4] and in data set [5] was “Active” each time. The Vd in data set [6] is 0.7 L/kg; in [8], 0.95 L/kg. For the same compound, the values for the IC50 in data set [7] and in [10] were 55 µM and 16 µM, respectively. The Papp in [9] is 27 nm/s.
